Screens from PubChem.
ADAM17 inh: ADAM17 inhibitors, primary screen, biochemical, QFRET; recombinant ADAM17, EDANS/DABCYL FRET peptide cleavage; inhibition, % at 6.95 µM; 370,000 compounds, 0.83% hits;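 active = inhibition above the mean of compounds lying between control limits plus 3 SD, set per campaign, cut at about 8.5% in these data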;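 note: 0% = DMSO-only wells as the low control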
JMJD2C inh: inhibitors of GASC-1 histone demethylase, primary screen, biochemical, fluorescence, DELFIA europium | Lysine-specific demethylase 4C (Homo sapiens), Q9H3R0 | inhibition, % at 2.35 µM | 330,000 compounds, 0.069% hits | AID 2099, 2009 | GST-JMJD2C(1-420) H3K9me3 demethylation;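 active = more than half of a compound's replicate wells show inhibition beyond 50%, single wells judged on their own value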;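 note: signal counts dimethyl H3K9 product captured on neutravidin plate; 0% = median of DMSO wells and 100% = 0.3 times that DMSO median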
ADAM10 inh: human ADAM10 inhibitors, primary screen, biochemical, QFRET, HTS; Disintegrin and metalloproteinase domain-containing protein 10 (Homo sapiens), O14672; AID 720582, 2013; 370,000 compounds, 0.62% hits; recombinant ADAM10, EDANS/DABCYL FRET peptide cleavage, 3 h; inhibition, % at 7 µM;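 active = inhibition above a per-campaign cutoff equal to the mean of compounds falling between control-based bounds plus 3 SD, cut at about 20% in these data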;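 note: 0% = DMSO wells while the 100% control is not disclosed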
proKLK7 act: proKLK7 zymogen activators, primary screen, biochemical, fluorescence intensity | Kallikrein-7 (Homo sapiens), P49862 | purified proKLK7, EDANS-DABCYL substrate fluorescence; 100% is mature enzyme control, 0% vehicle | activation, % at 7 µM | 370,000 compounds, 0.9% hits | AID 652039, 2013;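 active = activation above the mean of all tested compounds plus 3 SD, computed per campaign excluding outliers beyond control limits, cut at about 13% in these data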
Target sequence (P49862 whole entry, looked up): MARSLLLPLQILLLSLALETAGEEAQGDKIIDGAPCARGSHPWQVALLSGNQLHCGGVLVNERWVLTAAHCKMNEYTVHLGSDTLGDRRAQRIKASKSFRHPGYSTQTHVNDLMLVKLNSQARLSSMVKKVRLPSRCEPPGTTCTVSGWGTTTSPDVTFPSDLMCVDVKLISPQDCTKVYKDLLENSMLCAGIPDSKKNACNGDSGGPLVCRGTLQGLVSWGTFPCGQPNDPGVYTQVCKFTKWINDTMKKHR
NR2E3 ag-1: NR2E3 agonists in two-hybrid cells, primary screen, cell-based, luminescence, CHO-S, Gal4-NCOR/VP16-NR2E3; luciferase; inhibition of corepressor binding, % at 3.98 µM; 360,000 compounds, 0.35% hits;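 active = inhibition above the mean of all tested compounds plus 3 SD, cut at about 70% in these data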;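 note: 0% = DMSO with NR2E3 transfected cells and 100% = cells lacking NR2E3 construct; higher means lower luciferase signal from less NR2E3 corepressor binding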
Target sequence (Q9Y5X4 whole entry, looked up, the tested form may be a part): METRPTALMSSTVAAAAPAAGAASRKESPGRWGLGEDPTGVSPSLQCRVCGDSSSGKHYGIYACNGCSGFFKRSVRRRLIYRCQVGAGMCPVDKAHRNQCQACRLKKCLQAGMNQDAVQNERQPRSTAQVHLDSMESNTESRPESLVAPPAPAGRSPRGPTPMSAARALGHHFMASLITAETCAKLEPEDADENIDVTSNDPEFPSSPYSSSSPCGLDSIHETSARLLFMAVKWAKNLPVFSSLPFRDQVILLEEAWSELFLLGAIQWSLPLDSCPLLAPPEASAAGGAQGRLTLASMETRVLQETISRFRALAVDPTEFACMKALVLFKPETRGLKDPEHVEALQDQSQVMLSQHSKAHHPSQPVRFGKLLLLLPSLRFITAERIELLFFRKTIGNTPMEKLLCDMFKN
NR2E3 ag-2: inhibitors of NR2E3-RetCOR corepressor binding, primary screen, NR2E3 agonist project, biochemical, TR-FRET, GST-NR2E3, biotin-RetCOR. 1536-well. inhibition of corepressor binding, % at 4.78 µM. 320,000 compounds, 0.12% hits. AID 2300, 2010;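 active = percent inhibition above the cutoff of mean plus 3 SD of all tested compounds, set per screening campaign, cut at about 20% in these data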;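 note: 0% = DMSO wells and 100% = biotin wells as full block of FRET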
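Material – GST-tagged NR2E3 plus biotinylated RetCOR corepressor · Quantity – NR2E3 fusion 1.35 nM · Times – 5 h incubation at 4 °C · Medium – pH 7.5 Tris-based buffer · Technique – TR-FRET, Eu(K)-anti-GST donor, streptavidin-D2 acceptor, ex 340, em 617/671 nm · Benchmarks – high control biotin, low control 0.6% DMSO · Format – 1536-well plates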
The depositor's hits bear a star. The list is not random: actives were taken first. Their share in the collection is about 2.5%.

O=C(CSc1nnc(CNC(=O)c2cccs2)o1)c1ccccc1 was read as ADAM17 inh -3, JMJD2C inh 97*, ADAM10 inh -1, proKLK7 act -1, NR2E3 ag-1 -21 and NR2E3 ag-2 1.
`O=C(N/N=C\c1ccc(Cl)cc1)c1sccc1-n1cccc1` gave ADAM17 inh -4, JMJD2C inh 5, ADAM10 inh -2, proKLK7 act 0, NR2E3 ag-1 -15 and NR2E3 ag-2 -3.
Screening CC[C@]12c3[nH]c4cc(-c5ccco5)ccc4c3CCN1C(=O)[C@@H](CC(=O)NC(C)(C)C)C[C@@H]2C(=O)N1CCN(C(=O)c2ccco2)CC1 returned ADAM17 inh -153, ADAM10 inh inactive, proKLK7 act 116* and NR2E3 ag-1 4.
`C=CCn1cccc(C(=O)Nc2ccc(Cl)cc2)c1=O` gave ADAM17 inh 2, JMJD2C inh 2, ADAM10 inh 1, proKLK7 act 0, NR2E3 ag-1 -74 and NR2E3 ag-2 0.
For CC(NC(=O)OCc1ccccc1)C(=O)Oc1cc2oc(=O)cc(-c3ccccc3)c2cc1Cl (stereo unspecified) the results were ADAM17 inh -90, JMJD2C inh 8, ADAM10 inh -305, proKLK7 act 24*, NR2E3 ag-1 -15 and NR2E3 ag-2 1.
`O=C(Nc1cccc(Cl)c1)Nc1nnc(-c2ccncc2)s1` gave ADAM17 inh -50, JMJD2C inh -9, ADAM10 inh -162, proKLK7 act 0, NR2E3 ag-1 89* and NR2E3 ag-2 0.
Screening CCOC(=O)[C@@H]1[C@H]2COc3ccc(Br)cc3[C@H]2N2C(=O)N(c3ccc(C(F)(F)F)cc3)C(=O)[C@]12C returned ADAM17 inh 5, JMJD2C inh -6, ADAM10 inh 24*, proKLK7 act 0 and NR2E3 ag-1 -16.
Screening CN1CC=C2C(C#N)=C(N)C(C#N)(C#N)[C@H](c3ccoc3)[C@H]2C1 returned JMJD2C inh 5, NR2E3 ag-1 -20 and NR2E3 ag-2 2.
CC(=O)c1cccc(NC(=S)N2CCN(S(=O)(=O)c3ccccc3)CC2)c1 was read as ADAM17 inh 0, JMJD2C inh -2, ADAM10 inh -6, proKLK7 act 1 and NR2E3 ag-1 -10.
For CCOC(=O)c1c(C)[nH]c(N=Nc2ccc(C)cc2)c1C the results were ADAM17 inh 15*, JMJD2C inh 2, ADAM10 inh 10, proKLK7 act 0, NR2E3 ag-1 -167 and NR2E3 ag-2 6.
`Cc1ccc(Nc2cc(C)nn2-c2nc(C)cc(=O)[nH]2)cc1` gave JMJD2C inh 1, NR2E3 ag-1 109* and NR2E3 ag-2 -5.
`CN1CCN(C(=O)Cn2ncc3c([nH]c4ccccc43)c2=O)CC1` gave ADAM17 inh -9, JMJD2C inh 15, ADAM10 inh -2, proKLK7 act 0, NR2E3 ag-1 -13 and NR2E3 ag-2 0.
C[C@H]1CN([C@@H](C)CO)C(=O)c2cccc(NC(=O)Nc3ccc(C(F)(F)F)cc3)c2O[C@@H]1CN(C)C(=O)Nc1ccc(F)cc1 was read as ADAM17 inh 6, JMJD2C inh -4, ADAM10 inh 23*, proKLK7 act 0 and NR2E3 ag-1 7.
Screening C#Cc1ccc([C@@H]2C=C(C(=O)N3CCN(Cc4ccccc4)CC3)O[C@H](OCCCCO)C2)cc1 returned JMJD2C inh 1, NR2E3 ag-1 75* and NR2E3 ag-2 -1.
For CCN1CCN(C(=O)c2cnn3c(C(F)F)cc(-c4ccc(C)cc4)nc23)CC1 the results were ADAM17 inh -36, JMJD2C inh 9, ADAM10 inh -129, proKLK7 act 13*, NR2E3 ag-1 18 and NR2E3 ag-2 1.
Cn1c(SCC(=O)N2CCOCC2)nnc1-c1ccco1 was read as ADAM17 inh -1, JMJD2C inh 6, ADAM10 inh -4, proKLK7 act 1, NR2E3 ag-1 13 and NR2E3 ag-2 0.
`CC(=O)Nc1ccc(NC(=O)c2cc(=O)c3cc(C)c(C)cc3o2)cc1` gave ADAM17 inh -2, JMJD2C inh -10, ADAM10 inh 3, proKLK7 act 0, NR2E3 ag-1 3 and NR2E3 ag-2 2.
CC(C)C[C@H]1COc2cc(Br)ccc2S(=O)(=O)N1Cc1cn(CCC2OCCO2)nn1 was read as ADAM17 inh 3, ADAM10 inh 2 and proKLK7 act 0.
Screening Cc1ccc(-c2cc(C(=O)N3CCOCC3)c3ccccc3n2)o1 returned ADAM17 inh inactive, JMJD2C inh -6, ADAM10 inh inactive, proKLK7 act 112* and NR2E3 ag-1 -18.
For Cn1c(=O)c2c(nc(N/N=C/c3cccs3)n2Cc2ccccc2)n(C)c1=O the results were ADAM17 inh 2, JMJD2C inh 1, ADAM10 inh -4, proKLK7 act 0, NR2E3 ag-1 -13 and NR2E3 ag-2 1.
Screening COc1ccc(C(=O)C(C)OC(=O)c2cccc(S(=O)(=O)Nc3cc(Cl)c(OC)cc3OC)c2)cc1 (stereo unspecified) returned JMJD2C inh 1, NR2E3 ag-1 80* and NR2E3 ag-2 -6.
`N#Cc1cc(-c2ccccc2)nnc1Sc1ccccc1` gave ADAM17 inh 0, JMJD2C inh 102*, ADAM10 inh 8, proKLK7 act 0, NR2E3 ag-1 -1 and NR2E3 ag-2 -1.
N#Cc1ccc2c(c1)nnn2-c1ccccc1 was read as ADAM17 inh -6, JMJD2C inh 1, ADAM10 inh -6, proKLK7 act 0, NR2E3 ag-1 8 and NR2E3 ag-2 2.
For CC(c1ccccc1)n1cc(C(=O)NCCCn2ccnc2)nn1 (stereo unspecified) the results were ADAM17 inh -6, JMJD2C inh 55*, ADAM10 inh -4, proKLK7 act 0, NR2E3 ag-1 2 and NR2E3 ag-2 0.
Cc1ccc(NC(=O)CN(C)C(=O)COc2ccc(Br)cc2)cc1 was read as ADAM17 inh 2, ADAM10 inh 1, proKLK7 act 1 and NR2E3 ag-1 21.
